A selection: hits, their analogues and other compounds. The true share with any hit is near 3.5%.
MrgX1 ag: activates human MrgX1 receptor signaling; B-score at 10 µM; Q96LB2; MrgX1-HEK293 cells, Fluo-4 calcium fluorescence, agonist mode; hits give high values; hit rate 0.44% among 310,000;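 active = calcium response B-score plate-corrected fluorescence ratio at least 3 library SD, with starting fluorescence B-score inside 5 SD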
Target sequence (Q96LB2 whole entry, looked up): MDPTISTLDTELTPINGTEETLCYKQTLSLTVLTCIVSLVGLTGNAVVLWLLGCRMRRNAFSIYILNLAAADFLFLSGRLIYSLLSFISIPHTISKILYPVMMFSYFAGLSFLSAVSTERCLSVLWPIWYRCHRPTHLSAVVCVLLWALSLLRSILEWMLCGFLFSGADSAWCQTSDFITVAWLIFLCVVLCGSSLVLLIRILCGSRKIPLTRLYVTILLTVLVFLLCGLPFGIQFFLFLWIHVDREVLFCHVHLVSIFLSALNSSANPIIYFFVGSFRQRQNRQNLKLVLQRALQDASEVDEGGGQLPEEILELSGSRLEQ
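Material: HEK293 cells stably expressing human MrgX1 receptor | Quantity: 15,000 cells per well | Times: Cells plated overnight, dye loaded 0.5 h 37 °C, 0.5 h room temperature | Measured by: Kinetic Fluo-4 NW fluorescence of intracellular calcium | Control set: Positive and negative controls per plate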
MrgX1 antagonist: blocks BAM8-22 activation of human MrgX1 receptor; Q96LB2; MRGX1-HEK293 calcium flux, Fluo-4, BAM8-22 antagonism; hits give low values; B-score at 10 µM; hit rate 1.3% among 310,000; AID 588676;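 active = calcium-response B-score plate-corrected more than 3 library SD below zero, starting fluorescence within 5 deviations, no agonist response on first addition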;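 note: peak minus trough fluorescence over baseline after final BAM8-22 challenge near maximal dose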
RGS4 inh: human RGS4 inhibition. HEK293 M3R/RGS4 inducible, Fluo-4 calcium flux; hits give high values; triggered by carbachol at its EC20. hit rate 0.45% among 310,000. B-score at 10 µM. AID 463165. P49798;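 active = B-score, a plate-corrected calcium signal, over three deviations above library mean, with baseline fluorescence within five deviations of library mean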;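 note: RGS4 expression induced by doxycycline in cells with stable M3 receptor; B-score is computed from the integrated fluorescence ratio over baseline after carbachol; higher B-score means a larger calcium signal and so more RGS4 inhibition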
Target sequence (P49798 whole entry, looked up): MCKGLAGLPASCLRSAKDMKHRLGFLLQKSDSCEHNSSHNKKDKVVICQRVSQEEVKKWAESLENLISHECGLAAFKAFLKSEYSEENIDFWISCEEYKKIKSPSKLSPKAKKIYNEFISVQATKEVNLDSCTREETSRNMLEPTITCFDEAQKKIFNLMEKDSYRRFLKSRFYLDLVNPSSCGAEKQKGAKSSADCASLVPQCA
MrgX1 PAM: human MrgX1 positive allosteric modulation, primary screen. hit rate 0.63% among 310,000. B-score at 10 µM. MrgX1-HEK293, Fluo-4 calcium flux, FDSS; hits give high values. Q96LB2;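 active = plate-corrected calcium response at least 3 library SD above typical, normal starting fluorescence, not activating the receptor alone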;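 note: compound read alongside a low EC10 to EC30 dose of BAM8-22 agonist; peak minus trough fluorescence over baseline measured at the second addition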
RGS4 act: RGS4 potentiation or activation; HEK293 M3R/inducible RGS4, carbachol calcium flux Fluo4; hits give low values; B-score at 10 µM; hit rate 0.92% among 310,000;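 active = B-score of the integrated calcium signal more than 4 SD below the library mean, with starting fluorescence not abnormally high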;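 note: negative B-score means reduced calcium response which marks RGS4 activation or potentiation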
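Assay system: HEK293 FlpIn-TREx cells, stable M3R, doxycycline-inducible RGS4 / Probe or stimulus: carbachol, ECmax concentration / Times: overnight RGS4 induction, 30 min dye load 37 °C, 20 min compound RT / Signal: kinetic calcium fluorescence imaging with Fluo4-AM dye, 2 µM / Measure: Agonist-evoked peak-minus-minimum fluorescence over baseline, integrated ratio, B score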
Numbers without * were called inactive.

What do the screens show for `Cc1cc(O)c(-c2cc(C(=O)Nc3ccc(S(=O)(=O)N4CCOCC4)cc3)[nH]n2)cc1C`?
MrgX1 ag: inactive; MrgX1 antagonist: inactive; RGS4 inh: inactive; MrgX1 PAM: inactive; RGS4 act: inactive

What do the screens show for `Cc1ccc(C(=O)COC(=O)C2CC3CCCC(C2)C3=O)cc1[N+](=O)[O-]` (configuration not stated)?
MrgX1 ag: inactive; MrgX1 antagonist: -5.6*; RGS4 inh: inactive; MrgX1 PAM: inactive; RGS4 act: inactive

How did O=C(Nc1ccc(O)cc1)c1cc2ccccc2c(=O)s1 do in these assays?
MrgX1 ag: inactive; MrgX1 antagonist: inactive; RGS4 inh: inactive; MrgX1 PAM: inactive; RGS4 act: inactive

How did CCOC(=O)c1ccc(NC(=S)NNC(=O)COC)cc1 do in these assays?
MrgX1 ag: inactive; MrgX1 antagonist: -7.9*; RGS4 inh: inactive; MrgX1 PAM: inactive; RGS4 act: inactive

Results for O=C(OCC(=O)N(Cc1ccccc1)Cc1ccccc1)c1ccccc1NCCO ?
MrgX1 ag: inactive; MrgX1 antagonist: inactive; RGS4 inh: inactive; MrgX1 PAM: inactive; RGS4 act: -9.3*

Results for COc1ccc(/C=N/NC(=O)c2ccc3ccccc3c2)cc1OS(=O)(=O)c1ccc(NC(C)=O)cc1 ?
MrgX1 ag: inactive; MrgX1 antagonist: inactive; RGS4 inh: inactive; MrgX1 PAM: inactive; RGS4 act: -9.3*

Results for COc1ccc(CN(CCNC(=O)CCCCC(=O)NCCN(Cc2ccc(OC)cc2)C(C)C)C(C)C)cc1 ?
MrgX1 ag: inactive; MrgX1 antagonist: inactive; RGS4 inh: inactive; MrgX1 PAM: inactive; RGS4 act: -9.2*

What do the screens show for `Cc1ccc(S(=O)(=O)c2cc(O)ccc2O)cc1C`?
MrgX1 ag: inactive; MrgX1 antagonist: inactive; RGS4 inh: inactive; MrgX1 PAM: inactive; RGS4 act: inactive

Results for O=C(COc1ccccc1)NC1CCN(Cc2ccccc2)CC1 ?
MrgX1 ag: inactive; MrgX1 antagonist: inactive; RGS4 inh: inactive; MrgX1 PAM: inactive; RGS4 act: inactive

What do the screens show for `COc1ccc(/C=C/C(=O)NC(=S)NNC(=O)c2c(-c3ccccc3)noc2C)cc1`?
MrgX1 ag: 29*; MrgX1 antagonist: inactive; RGS4 inh: inactive; MrgX1 PAM: inactive; RGS4 act: inactive

How did C#CCOCCOCCOCCNc1nc(N2CCN(C(=O)CCCCCCCCCCNC(=O)Cn3cc(C[C@@H](C)O)nn3)CC2)nc(N2CCN(C(=O)CCCCCCCCCCNC(=O)[C@@H]([C@H](C)CC)n3cc(CCCCCN)nn3)CC2)n1 do in these assays?
MrgX1 ag: inactive; MrgX1 antagonist: inactive; MrgX1 PAM: 6.9*

Results for COc1ccc(N=C2S/C(=C\c3ccc(C)s3)C(=O)N2CC(C)C)cc1 ?
MrgX1 ag: inactive; MrgX1 antagonist: inactive; RGS4 inh: inactive; MrgX1 PAM: inactive; RGS4 act: inactive

What do the screens show for `CN=c1scc(-c2cccs2)n1/N=C/c1ccccc1O`?
MrgX1 ag: inactive; MrgX1 antagonist: inactive; RGS4 inh: inactive; MrgX1 PAM: 7.4*; RGS4 act: inactive

Results for COC(=O)C1=C(C)NC(C)=C(C(=O)OC)C1c1ccccc1[N+](=O)[O-] ?
MrgX1 ag: inactive; MrgX1 antagonist: inactive; RGS4 inh: inactive; MrgX1 PAM: inactive; RGS4 act: -8.5*

How did O=[N+]([O-])c1ccc(N2CCN(C(=S)Nc3ccccc3)CC2)cc1 do in these assays?
MrgX1 ag: inactive; MrgX1 antagonist: inactive; RGS4 inh: inactive; MrgX1 PAM: 7.5*; RGS4 act: inactive

How did Cc1ccc(S(=O)(=O)N(C)C)cc1NC(=O)Nc1c(-c2ccccc2)noc1C do in these assays?
MrgX1 ag: inactive; MrgX1 antagonist: inactive; RGS4 inh: inactive; MrgX1 PAM: inactive; RGS4 act: inactive

How did COc1ccc(-c2c[n+](CC(=O)N3c4ccccc4Sc4ccccc43)c3n2CCC3)cc1 do in these assays?
MrgX1 ag: inactive; MrgX1 antagonist: inactive; RGS4 inh: inactive; MrgX1 PAM: inactive; RGS4 act: -8.9*

What do the screens show for `CC(C)(C)CC(=O)NC(=S)Nc1ccccc1[N+](=O)[O-]`?
MrgX1 ag: inactive; MrgX1 antagonist: -5.7*; RGS4 inh: inactive; MrgX1 PAM: inactive; RGS4 act: inactive

Results for Nc1cc(=O)[nH]c(SCC(=O)Nc2cccc(Cl)c2)n1 ?
MrgX1 ag: inactive; MrgX1 antagonist: inactive; RGS4 inh: inactive; MrgX1 PAM: inactive; RGS4 act: inactive

Results for COc1ccc(C2Nc3ccccc3C(=O)N2c2ccc(C)cc2)cc1Cn1nnc2ccccc21 (configuration not stated) ?
MrgX1 ag: inactive; MrgX1 antagonist: inactive; RGS4 inh: inactive; MrgX1 PAM: 23*; RGS4 act: inactive

How did C=CCOc1ccccc1/C=c1\sc2nc(=O)c(C)nn2c1=O do in these assays?
MrgX1 ag: 28*; MrgX1 antagonist: inactive; RGS4 inh: inactive; MrgX1 PAM: inactive; RGS4 act: inactive

What do the screens show for `Cc1[nH]c2ccccc2c1/C=N/Nc1ccc([N+](=O)[O-])cc1`?
MrgX1 ag: inactive; MrgX1 antagonist: -4.9*; RGS4 inh: inactive; MrgX1 PAM: inactive; RGS4 act: inactive

How did O=C(Cc1cccs1)Nc1ccc(-c2nnn(CC(=O)N3CCOCC3)n2)cc1 do in these assays?
MrgX1 ag: inactive; MrgX1 antagonist: -6.4*; RGS4 inh: inactive; MrgX1 PAM: inactive; RGS4 act: inactive

Results for O=c1c2cn[nH]c2nc(SCc2c(F)cccc2F)n1-c1ccc(Cl)cc1 ?
MrgX1 ag: inactive; MrgX1 antagonist: inactive; RGS4 inh: inactive; MrgX1 PAM: inactive; RGS4 act: inactive

Results for CCOC(=O)C1CCCN(C(=O)c2ccc(-c3ccc([N+](=O)[O-])cc3)o2)C1 (configuration not stated) ?
MrgX1 ag: inactive; MrgX1 antagonist: inactive; RGS4 inh: inactive; MrgX1 PAM: inactive; RGS4 act: -9*

Results for CC(CCc1ccccc1)NCc1cccc2ccccc12 (configuration not stated) ?
MrgX1 ag: inactive; MrgX1 antagonist: inactive; RGS4 inh: inactive; MrgX1 PAM: inactive; RGS4 act: inactive

What do the screens show for `COc1cc(/C=N/N2CCN(C3c4ccccc4-c4ccccc43)CC2)cc(OC)c1OC`?
MrgX1 ag: inactive; MrgX1 antagonist: inactive; RGS4 inh: inactive; MrgX1 PAM: inactive; RGS4 act: inactive

What do the screens show for `N/C(=N\OC(=O)/C=C/c1ccccc1Cl)c1ccccn1`?
MrgX1 ag: inactive; MrgX1 antagonist: inactive; RGS4 inh: inactive; MrgX1 PAM: inactive; RGS4 act: inactive

Results for O=[N+]([O-])c1cc([N+](=O)[O-])c(Oc2cccc(Cl)c2Cl)cc1NN1CCCCC1 ?
MrgX1 ag: inactive; MrgX1 antagonist: inactive; RGS4 inh: inactive; MrgX1 PAM: inactive; RGS4 act: -8.2*

How did O=[N+]([O-])c1ccc(Nc2nc(NCCO)nc(N3CCCC3)n2)cc1 do in these assays?
MrgX1 ag: inactive; MrgX1 antagonist: inactive; RGS4 inh: inactive; MrgX1 PAM: inactive; RGS4 act: inactive

High-throughput results deposited in PubChem BioAssay by Johns Hopkins Ion Channel Center.
